Measured values from ChEMBL document CHEMBL1131188, “Synthesis and cytotoxicity of 2-methyl-4, 9-dihydro-1-substituted-1H-imidazo[4,5-g]quinoxaline-4,9-diones and 2,3-disubstituted-5,10-pyrazino[2,3-g]quinoxalinediones” (J Med Chem, 1998).

What was measured:
MKN-45 = test: Cytotoxicity of compound against human gastric adenocarcinoma cell line (MKN 45); format: functional, cell-based
Summary of the method: (§1)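 MTT assay: compounds dissolved in DMSO at 1 mM (stock), diluted in RPMI-FCS to various concentrations; single-cell suspensions treated at 37 °C, 5% CO2 for 4 days; MTT added for further 4 h, acid–isopropanol added, OD read at 540 nm. Fractional inhibition = 1 − OD sample/control; IC50 from Chou median-effect analysis; mean of triplicate experiments.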

PC-14 = test: Cytotoxicity of compound against human lung adenocarcinoma cell line (PC14); format: functional, cell-based; summary of the method: as §1

Molecule	IC50 (MKN-45; Homo sapiens, MKN-45)	IC50 (PC-14; Homo sapiens, PC-14)	IC50 (MKN-45; mkn-45)	IC50 (PC-14; pc-14)
CCn1c(C)nc2c1C(=O)c1nccnc1C2=O	93.1 µM	130 µM	–	–
Cc1nc2c(n1C)C(=O)c1nccnc1C2=O	34.1 µM	38.7 µM	–	–
O=C1c2nccnc2C(=O)c2nccnc21	20.1 µM	76.2 µM	–	–
CCc1nc2c(nc1C)C(=O)c1nccnc1C2=O	13 µM	67.5 µM	–	–
Cc1nc2c(nc1C)C(=O)c1nccnc1C2=O	16.7 µM	74 µM	–	–
CISPLATIN	–	–	86.5 µM	3.87 µM
O=C1c2nccnc2C(=O)c2nc(-c3ccccc3)c(-c3ccccc3)nc21	82.5 µM	120 µM	–	–
Cc1nc2c(n1C(C)C)C(=O)c1nccnc1C2=O	61.1 µM	78.3 µM	–	–
Cc1nc2c(n1-c1ccccc1)C(=O)c1nccnc1C2=O	22.8 µM	125 µM	–	–
CCc1nc2c(nc1CC)C(=O)c1nccnc1C2=O	7.61 µM	20.5 µM	–	–
Cc1nc2c([nH]1)C(=O)c1nccnc1C2=O	19.8 µM	82.5 µM	–	–
COc1cccc2c1C(=O)c1c(O)c3c(c(O)c1C2=O)C[C@@](O)(C(=O)CO)C[C@@H]3O[C@H]1C[C@H](N)[C@H](O)[C@H](C)O1 [DOXORUBICIN]	3.13 µM	0.29 µM	–	–
Cc1nc2c(n1-c1ccc(Br)cc1)C(=O)c1nccnc1C2=O	1.3 µM	45.5 µM	–	–
